Assays:
[1] = In vivo inhibition of LRRK2 in CD rat assessed as reduction in serine 935 phosphorylated LRRK2 in striatum at 10 mg/kg, po and measured after 2 hrs by MSD immunoassay; format: functional
Summary of the method: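 Male CD rats (125-150 g) dosed orally with compound suspended in 10% Tween 80 (5 mL/kg) or vehicle, euthanized by CO2 2 h later; striatum dissected, frozen on dry ice; pSer935 LRRK2 measured by MSD immunoassay as pSer935/total LRRK2 ratio, mean ± S.E.M.; one-way ANOVA with Dunnett's post hoc test.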

[2] = biological target: T1, Leucine-rich repeat serine/threonine-protein kinase 2 (Homo sapiens, UniProt Q5S007, G2019S); assay: Inhibition of human LRRK2 G2019S mutant expressed in human SH-SY5Y cells assessed as inhibition of tetracycline induced LRRK2 phosphorylation at Ser935 residue incubated for 90 mins by MSD assay; format: cell-based
T1 sequence (Q5S007 whole entry G2019S): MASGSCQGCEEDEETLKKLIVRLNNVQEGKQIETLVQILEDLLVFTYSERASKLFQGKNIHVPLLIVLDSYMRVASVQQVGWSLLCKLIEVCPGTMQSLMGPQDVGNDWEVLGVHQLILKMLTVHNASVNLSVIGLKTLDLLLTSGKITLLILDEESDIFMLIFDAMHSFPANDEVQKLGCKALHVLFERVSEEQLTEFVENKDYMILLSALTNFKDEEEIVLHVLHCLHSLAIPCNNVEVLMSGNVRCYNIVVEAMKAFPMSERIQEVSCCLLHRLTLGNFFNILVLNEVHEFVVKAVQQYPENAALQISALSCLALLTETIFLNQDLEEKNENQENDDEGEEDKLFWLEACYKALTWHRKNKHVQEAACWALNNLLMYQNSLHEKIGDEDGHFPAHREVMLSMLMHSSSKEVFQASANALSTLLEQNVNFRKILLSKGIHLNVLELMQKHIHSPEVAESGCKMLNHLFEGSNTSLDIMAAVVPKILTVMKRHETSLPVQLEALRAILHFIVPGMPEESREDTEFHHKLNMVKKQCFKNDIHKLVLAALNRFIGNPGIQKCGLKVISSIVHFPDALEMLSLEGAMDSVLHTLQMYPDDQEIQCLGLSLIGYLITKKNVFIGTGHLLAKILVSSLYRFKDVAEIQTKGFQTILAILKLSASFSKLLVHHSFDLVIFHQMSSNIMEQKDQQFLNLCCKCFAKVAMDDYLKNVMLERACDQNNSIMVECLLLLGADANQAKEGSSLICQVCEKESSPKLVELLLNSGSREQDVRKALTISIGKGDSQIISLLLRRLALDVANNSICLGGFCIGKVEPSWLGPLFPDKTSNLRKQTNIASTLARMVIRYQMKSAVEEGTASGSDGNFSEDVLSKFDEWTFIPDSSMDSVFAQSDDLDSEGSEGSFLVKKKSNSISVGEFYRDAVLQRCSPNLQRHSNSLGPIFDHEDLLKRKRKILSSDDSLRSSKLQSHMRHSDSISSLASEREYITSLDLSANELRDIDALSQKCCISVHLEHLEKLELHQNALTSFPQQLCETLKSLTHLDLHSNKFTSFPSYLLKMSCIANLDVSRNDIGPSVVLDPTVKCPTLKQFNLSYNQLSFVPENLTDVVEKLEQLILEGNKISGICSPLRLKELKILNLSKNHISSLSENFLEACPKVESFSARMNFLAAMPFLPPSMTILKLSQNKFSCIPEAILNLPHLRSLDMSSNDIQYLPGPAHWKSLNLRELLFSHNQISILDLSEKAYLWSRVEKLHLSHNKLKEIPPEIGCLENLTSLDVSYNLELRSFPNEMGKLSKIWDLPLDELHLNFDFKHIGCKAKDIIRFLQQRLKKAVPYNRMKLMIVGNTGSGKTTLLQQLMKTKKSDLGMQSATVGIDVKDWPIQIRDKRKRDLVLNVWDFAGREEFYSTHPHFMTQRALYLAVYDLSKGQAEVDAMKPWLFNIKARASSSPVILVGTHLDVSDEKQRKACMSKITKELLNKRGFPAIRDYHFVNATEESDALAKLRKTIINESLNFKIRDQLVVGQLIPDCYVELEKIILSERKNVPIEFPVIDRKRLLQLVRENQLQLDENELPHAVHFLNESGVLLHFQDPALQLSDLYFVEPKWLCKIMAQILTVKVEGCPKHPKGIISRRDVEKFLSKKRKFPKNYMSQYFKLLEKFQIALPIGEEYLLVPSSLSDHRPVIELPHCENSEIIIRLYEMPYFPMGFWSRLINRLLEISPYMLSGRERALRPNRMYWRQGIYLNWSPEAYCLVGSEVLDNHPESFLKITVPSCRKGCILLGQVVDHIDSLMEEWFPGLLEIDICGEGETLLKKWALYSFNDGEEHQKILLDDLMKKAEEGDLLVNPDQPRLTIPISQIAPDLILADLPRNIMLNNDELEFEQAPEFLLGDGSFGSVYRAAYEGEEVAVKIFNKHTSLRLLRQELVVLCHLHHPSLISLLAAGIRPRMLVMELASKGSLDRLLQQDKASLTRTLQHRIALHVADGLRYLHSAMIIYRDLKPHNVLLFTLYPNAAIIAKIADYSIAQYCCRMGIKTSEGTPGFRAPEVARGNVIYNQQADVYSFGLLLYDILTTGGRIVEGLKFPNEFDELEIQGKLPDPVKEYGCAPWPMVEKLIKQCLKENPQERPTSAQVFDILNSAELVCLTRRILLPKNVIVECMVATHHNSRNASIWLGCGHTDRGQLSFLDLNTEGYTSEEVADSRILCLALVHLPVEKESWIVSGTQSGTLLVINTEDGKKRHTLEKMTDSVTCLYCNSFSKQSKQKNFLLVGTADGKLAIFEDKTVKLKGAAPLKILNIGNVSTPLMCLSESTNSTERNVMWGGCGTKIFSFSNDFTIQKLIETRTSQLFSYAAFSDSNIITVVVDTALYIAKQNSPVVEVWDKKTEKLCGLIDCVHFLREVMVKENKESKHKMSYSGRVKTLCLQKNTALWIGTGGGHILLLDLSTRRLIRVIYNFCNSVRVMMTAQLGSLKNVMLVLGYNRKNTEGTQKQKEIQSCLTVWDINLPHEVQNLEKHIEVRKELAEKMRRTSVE
Summary of the method: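 SH-SY5Y neuroblastoma cells carrying LRRK2 G2019S, grown in DMEM/F-12 with GlutaMax, 10% Tet-free FBS, nonessential amino acids and pen-strep at 37 °C, 5% CO2. Expression induced with Tet (2 µg/ml) 48-72 h before treatment. Compound exposure 90 min. Lysates captured on anti-LRRK2-coated MSD plates, probed for pSer935 or total LRRK2 with Sulfo-Tag read-out. IC50 from standard 4P fit of % inhibition.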

[3] = biological target: Dual specificity protein kinase CLK2 (Homo sapiens, UniProt P49760); assay: Inhibition of CLK2 (unknown origin) assessed as substrate phosphorylation using coumarin and fluorescein-labeled peptide as substrate incubated for 1 hr by Z'-LYTE kinase assay
Dual specificity protein kinase CLK2, sequence (P49760 whole entry): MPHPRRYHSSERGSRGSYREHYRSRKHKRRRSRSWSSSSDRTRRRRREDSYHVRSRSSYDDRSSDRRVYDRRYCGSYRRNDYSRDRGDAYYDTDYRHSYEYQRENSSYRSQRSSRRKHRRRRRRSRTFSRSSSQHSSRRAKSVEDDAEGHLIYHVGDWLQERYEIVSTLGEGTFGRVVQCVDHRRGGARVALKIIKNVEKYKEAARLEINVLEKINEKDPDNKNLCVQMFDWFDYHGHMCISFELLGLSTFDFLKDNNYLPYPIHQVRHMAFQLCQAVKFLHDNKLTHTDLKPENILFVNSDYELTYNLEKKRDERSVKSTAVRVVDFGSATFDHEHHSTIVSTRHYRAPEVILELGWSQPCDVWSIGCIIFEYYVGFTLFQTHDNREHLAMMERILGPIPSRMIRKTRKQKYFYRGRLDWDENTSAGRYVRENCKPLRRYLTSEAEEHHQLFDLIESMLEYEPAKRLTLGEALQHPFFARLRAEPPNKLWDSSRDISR
Summary of the method: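 CLK2 Z'-LYTE coupled-enzyme kit format, 10-point titration from DMSO; enzyme, substrate and compound reacted 1 h at ambient temperature; after development solution, read at excitation 400 nm; activity from coumarin 445 nm/fluorescein 520 nm emission ratio.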

Homo sapiens = species on record: Homo sapiens; assay: Selectivity ratio, ratio of IC50 for inhibition of CLK2 (unknown origin) to IC50 for inhibition of recombinant human GST20 tagged truncated LRRK2 G2019S mutant
[4] = biological target: T1, Leucine-rich repeat serine/threonine-protein kinase 2; assay: Inhibition of recombinant human GST20 tagged truncated LRRK2 G2019S mutant assessed as substrate phosphorylation preincubated for 15 mins followed by substrate addition and measured after 90 mins using fluorescein-labeled LRRK2tide as substrate in presence of ATP by TR-FRET based Lanthascreen kinase activity assay
Summary of the method: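 Enzyme 1.25 nM in 50 mM Tris pH 8.5, 10 mM MgCl2, 0.01% Brij-35, 1 mM EGTA, 2 mM DTT, 0.05 mM orthovanadate. Compound (top 9.99 µM in DMSO, ten-point serial dilution) preincubated 15 min at RT. […] Stopped with EDTA plus 2 nM Tb anti-pERM, 1 h RT. 520/495 nm ratio read. IC50 from 4-parameter logistic fit, mean of several runs.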

[5] = Mutagenicity in Salmonella typhimurium TA98 at 30 to 5000 ug in presence of S9 metabolic activation system for 48 hrs by ames test; format: toxicity, Salmonella enterica subsp. enterica serovar Typhimurium; details: dose 30-5000 µg
Summary of the method: (§1)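 Plate incorporation Ames test with S9 from phenobarbital/beta-naphthoflavone-induced male Wistar Han rat liver; 30, 100, 300, 1000, 3000, 5000 µg/plate; triplicate minimal glucose agar plates with trace histidine; 48 h at 37 °C; positive if 2-fold revertant increase over vehicle with dose relation.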

[6] = Mutagenicity in Salmonella typhimurium TA100 at 30 to 5000 ug in presence of S9 metabolic activation system for 48 hrs by ames test; format: toxicity, Salmonella enterica subsp. enterica serovar Typhimurium; details: dose 30-5000 µg; summary of the method: as §1
[7] = Mutagenicity in Salmonella typhimurium TA1535 at 30 to 5000 ug in presence of S9 metabolic activation system for 48 hrs by ames test; format: toxicity, Salmonella enterica subsp. enterica serovar Typhimurium; details: in vitro, dose 30-5000 µg; summary of the method: as §1
[8] = Plasma clearance in po dosed CD rat measured after 120 mins by LC-MS/MS analysis; format: ADME, organism-based
[9] = Intrinsic clearance in po dosed CD rat measured after 120 mins by LC-MS/MS analysis; format: ADME, organism-based; details: in vivo, 2 h
[10] = biological target: Sodium channel protein type 5 subunit alpha (Homo sapiens, UniProt Q14524); assay: Inhibition of human NaV1.5 expressed in HEK293 by PatchXpress automated patch clamp assay; format: cell-based
Sodium channel protein type 5 subunit alpha, sequence (Q14524 whole entry): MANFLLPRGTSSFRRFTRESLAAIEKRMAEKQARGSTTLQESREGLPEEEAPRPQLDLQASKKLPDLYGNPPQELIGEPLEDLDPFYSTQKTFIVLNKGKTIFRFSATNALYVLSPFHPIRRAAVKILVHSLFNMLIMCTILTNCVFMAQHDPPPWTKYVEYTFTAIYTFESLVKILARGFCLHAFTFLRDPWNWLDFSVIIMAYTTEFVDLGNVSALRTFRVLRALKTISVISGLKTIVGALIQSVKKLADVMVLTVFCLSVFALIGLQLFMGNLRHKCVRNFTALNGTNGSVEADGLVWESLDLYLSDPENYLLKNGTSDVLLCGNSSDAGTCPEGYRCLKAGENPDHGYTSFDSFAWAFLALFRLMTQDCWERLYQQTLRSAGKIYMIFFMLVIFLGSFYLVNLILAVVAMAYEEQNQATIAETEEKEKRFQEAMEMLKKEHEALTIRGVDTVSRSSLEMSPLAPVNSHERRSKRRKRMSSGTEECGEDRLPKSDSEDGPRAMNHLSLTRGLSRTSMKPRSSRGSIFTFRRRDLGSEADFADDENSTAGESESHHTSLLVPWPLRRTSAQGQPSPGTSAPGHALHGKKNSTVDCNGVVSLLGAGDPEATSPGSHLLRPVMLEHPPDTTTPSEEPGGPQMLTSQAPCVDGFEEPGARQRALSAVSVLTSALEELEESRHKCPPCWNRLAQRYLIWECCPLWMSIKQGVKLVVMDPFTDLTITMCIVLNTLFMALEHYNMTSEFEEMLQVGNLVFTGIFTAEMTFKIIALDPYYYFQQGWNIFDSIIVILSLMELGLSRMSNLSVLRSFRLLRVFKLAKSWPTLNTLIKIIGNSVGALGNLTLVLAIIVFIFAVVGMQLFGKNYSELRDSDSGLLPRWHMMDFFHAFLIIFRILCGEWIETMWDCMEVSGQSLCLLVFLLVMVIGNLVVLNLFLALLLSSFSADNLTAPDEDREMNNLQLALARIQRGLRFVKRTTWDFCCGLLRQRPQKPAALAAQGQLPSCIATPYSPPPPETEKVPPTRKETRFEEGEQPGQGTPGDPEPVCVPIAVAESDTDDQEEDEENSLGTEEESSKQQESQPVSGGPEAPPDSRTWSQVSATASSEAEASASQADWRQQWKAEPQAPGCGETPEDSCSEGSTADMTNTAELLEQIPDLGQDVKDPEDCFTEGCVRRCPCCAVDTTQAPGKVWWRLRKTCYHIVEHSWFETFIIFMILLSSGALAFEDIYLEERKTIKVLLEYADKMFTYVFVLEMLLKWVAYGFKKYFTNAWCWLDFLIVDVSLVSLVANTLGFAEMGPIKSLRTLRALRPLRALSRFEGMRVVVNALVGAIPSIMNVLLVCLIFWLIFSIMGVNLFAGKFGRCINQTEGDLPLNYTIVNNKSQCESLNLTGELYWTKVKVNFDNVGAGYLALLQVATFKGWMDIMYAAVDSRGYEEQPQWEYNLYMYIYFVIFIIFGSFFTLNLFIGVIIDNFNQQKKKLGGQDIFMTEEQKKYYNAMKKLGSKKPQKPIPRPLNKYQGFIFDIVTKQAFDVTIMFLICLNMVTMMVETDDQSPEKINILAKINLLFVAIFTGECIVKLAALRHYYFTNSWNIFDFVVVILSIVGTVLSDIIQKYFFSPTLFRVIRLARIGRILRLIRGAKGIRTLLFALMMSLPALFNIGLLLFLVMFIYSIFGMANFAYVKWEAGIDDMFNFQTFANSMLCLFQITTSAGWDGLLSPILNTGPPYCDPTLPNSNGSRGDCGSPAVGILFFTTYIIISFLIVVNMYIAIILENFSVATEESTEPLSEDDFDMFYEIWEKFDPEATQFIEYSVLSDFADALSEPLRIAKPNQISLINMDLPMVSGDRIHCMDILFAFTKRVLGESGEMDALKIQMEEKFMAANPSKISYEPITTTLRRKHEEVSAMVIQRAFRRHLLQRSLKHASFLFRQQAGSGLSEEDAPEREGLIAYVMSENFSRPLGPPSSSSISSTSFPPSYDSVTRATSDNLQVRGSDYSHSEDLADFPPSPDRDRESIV

[11] = MRT in po dosed CD rat measured after 120 mins by LC-MS/MS analysis; format: ADME, organism-based; details: in vivo
P-gp (rat Mdr1a) [12] = assay: Substrate activity at P-gp (unknown origin) expressed in LLC-PK1 cells transfected with rat Mdr1a assessed as efflux ratio of apparent permeability across basolateral to apical side to apparent permeability across apical to basolateral side at 1 uM incubated for 3 hrs by LC-MSMS analysis; format: ADME, cell-based, Sus scrofa; details: pig
[13] = Intrinsic clearance in po dosed Beagle dog and measured upto 24 hrs by LC-MS/MS analysis; format: ADME, organism-based, Canis lupus familiaris; details: in vivo
[14] = Plasma clearance in po dosed Beagle dog and measured upto 24 hrs by LC-MS/MS analysis; format: ADME, organism-based, Canis lupus familiaris
[15] = MRT in po dosed Beagle dog and measured upto 24 hrs by LC-MS/MS analysis; format: ADME, organism-based, Canis lupus familiaris; details: in vivo
P-gp (rat Mdr1a) [16] = assay: Substrate activity at P-gp (unknown origin) expressed in LLC-PK1 cells transfected with rat Mdr1a assessed as apparent permeability at 1 uM incubated for 3 hrs by LC-MSMS analysis; format: ADME, cell-based, Sus scrofa; details: pig
[17] = Brain to plasma permeability coefficient, Kp in CD rat plasma assessed as unbound fraction at 3 to 100 mg/kg, po and measured after 2 hrs by LC/MS/MS analysis; format: ADME, organism-based; details: in vivo, dose 3-100 mg/kg

Compound | IC50 [2] | IC50 [3] | Ratio IC50 (Homo sapiens) | IC50 [4] | further results
C[C@@H]1CN(c2cc(-c3n[nH]c4ccc(OC5(C)CC5)cc34)ncn2)C[C@H](C)O1 [MLi-2] |  |  |  |  | inhibition in vivo at 10 mg/kg [1]: 72%
Cc1cnc(N2C[C@@H](C)O[C@@H](C)C2)cc1NC(=O)c1cccc(-c2cnn(C)c2)n1 | 0.024 µM | 0.124 µM | 14 | 0.009 µM | 
Cn1cc(-c2nccc(C(=O)Nc3cnn(C4CCC4)c3)n2)cn1 | 0.953 µM | 17.2 µM | 505 |  | 
CC(C)(O)[C@@H]1CCN(c2cc(N)c(C(F)(F)F)cn2)C1 |  |  |  |  | Activity [5]: Toxic; Activity [6]: Toxic; Activity [7]: Toxic
CC(C)(O)[C@@H]1CCN(c2cnc(C(F)(F)F)c(NC(=O)c3cccc(-c4cnn(CC(F)(F)F)c4)n3)c2)C1 | 0.0007 µM | 0.442 µM | 42 | 0.01 µM | CL/F [8]: 2.52 L/h/kg; CL [9]: 166.8 L/h/kg; IC50 [10]: 30 µM; MRT [11]: 1.7 h
C[C@@H]1CN(c2cc(NC(=O)c3cccc(-c4cnn(C)c4)n3)c(C(F)(F)F)cn2)C[C@H](C)O1 | 0.0015 µM | 0.021 µM | 5 | 0.004 µM | 
Cn1cc(-c2cccc(C(=O)Nc3cc(N4CC(O)C4)ncc3C(F)(F)F)n2)cn1 | 0.0075 µM | 0.064 µM | 13 | 0.0048 µM | 
CC(C)(O)[C@@H]1CCN(c2cnc(C(F)(F)F)c(NC(=O)c3cccc(-c4cnn(CC5(C(F)(F)F)CC5)c4)n3)c2)C1 | 0.0003 µM | 0.47 µM | 59 | 0.008 µM | CL/F [8]: 5.22 L/h/kg; MRT [11]: 1.2 h
C[C@@H]1[C@@H](O)CN1c1cc(NC(=O)c2cccc(-c3cnn(C)c3)n2)c(C(F)(F)F)cn1 | 0.002 µM | 0.012 µM |  | 0.002 µM | 
Cn1cc(-c2cccc(C(=O)Nc3cnn(C4CCC4)c3)c2F)cn1 | 1.65 µM | 0.716 µM | 10 | 0.07 µM | 
Cn1cc(-c2cccc(C(=O)Nc3cnn(C4CCC4)c3)n2)cn1 | 0.905 µM | 5.96 µM | 112 | 0.053 µM | 
CC(C)(O)[C@@H]1CCN(c2cnc(C(F)(F)F)c(NC(=O)c3cccc(-c4cnn(C5CCC5)c4)n3)c2)C1 | 0.0013 µM | 0.091 µM | 5 | 0.019 µM | CL/F [8]: 1.88 L/h/kg; MRT [11]: 2.1 h
C[C@@H]1[C@H](O)CCN1c1cc(NC(=O)c2cccc(-c3cnn(C)c3)n2)c(C(F)(F)F)cn1 | 0.003 µM | 0.086 µM |  | 0.005 µM | 
CC(C)(O)[C@@H]1CCN(c2cnc(C(F)(F)F)c(NC(=O)c3cccc(-c4cnn(CC5CC5)c4)n3)c2)C1 | 0.0004 µM | 0.023 µM | 3 | 0.0086 µM | CL/F [8]: 2.28 L/h/kg; CL [9]: 4707.8 L/h/kg; MRT [11]: 2.9 h
C[C@H]1CN(c2cc(NC(=O)c3cccc(-c4cnn(C)c4)n3)c(C(F)(F)F)cn2)CCN1C1COC1 |  | 0.008 µM | 5 | 0.0015 µM | CL/F [8]: 0.162 L/h/kg; CL [9]: 244.9 L/h/kg; MRT [11]: 2.2 h
Cc1nc(NC(=O)c2cccc(-c3cnn(C)c3)n2)cc(N2CC[C@@H](C(C)(C)O)C2)n1 | 0.042 µM | 0.255 µM |  | 0.004 µM | 
Cn1cc(-c2cccc(C(=O)Nc3cc(N4CC[C@@H](C(C)(C)O)C4)cnc3C(F)(F)F)n2)cn1 | 0.021 µM | 0.062 µM | 4 | 0.017 µM | CL/F [8]: 0.402 L/h/kg; CL [9]: 16.3 L/h/kg; MRT [11]: 4.9 h; efflux ratio at 3 h, 1 µM (P-gp (rat Mdr1a) [12]): 0.94; CL [13]: 61.74 L/h/kg; CL/F [14]: 0.288 L/h/kg; MRT [15]: 9.4 h; Papp at 3 h, 1 µM (P-gp (rat Mdr1a) [16]): 290 nm/s; Kp [17]: 0.4
COC1CN(c2cc(NC(=O)c3cccc(-c4cnn(C)c4)n3)c(C(F)(F)F)cn2)C1 | 0.0028 µM | 0.067 µM | 2.4 | 0.028 µM | 
CC(C)(O)[C@@H]1CCN(c2cnc(C(F)(F)F)c(N)c2)C1 |  |  |  |  | Activity [5]: Non-Toxic; Activity [6]: Non-Toxic; Activity [7]: Non-Toxic
Cn1cc(-c2nc(C(=O)Nc3cnn(C4CCC4)c3)cs2)cn1 | 0.271 µM | 0.119 µM | 8.5 |  | 
CCn1cc(-c2cccc(C(=O)Nc3cc(N4CC[C@@H](C(C)(C)O)C4)cnc3C(F)(F)F)n2)cn1 | 0.007 µM | 0.03 µM |  | 0.04 µM | 
Cn1cc(-c2cccc(C(=O)Nc3cc(N4CC5(C(C)(C)O)CC4C5)ncc3C(F)(F)F)n2)cn1 | 0.002 µM | 0.0096 µM |  | 0.009 µM | 
Cc1nc(N)cc(N2CC[C@@H](C(C)(C)O)C2)n1 |  |  |  |  | Activity [5]: Non-Toxic; Activity [6]: Non-Toxic; Activity [7]: Non-Toxic
